{"source": "paper PMC3016492", "about": "(Cellular and Molecular Life Sciences: CMLS, 2010)", "key": {"MK5 [1]": {"biological_target": "T1, MK5 (Homo sapiens, UniProt Q8IW41)", "T1 sequence (Q8IW41 1-473)": "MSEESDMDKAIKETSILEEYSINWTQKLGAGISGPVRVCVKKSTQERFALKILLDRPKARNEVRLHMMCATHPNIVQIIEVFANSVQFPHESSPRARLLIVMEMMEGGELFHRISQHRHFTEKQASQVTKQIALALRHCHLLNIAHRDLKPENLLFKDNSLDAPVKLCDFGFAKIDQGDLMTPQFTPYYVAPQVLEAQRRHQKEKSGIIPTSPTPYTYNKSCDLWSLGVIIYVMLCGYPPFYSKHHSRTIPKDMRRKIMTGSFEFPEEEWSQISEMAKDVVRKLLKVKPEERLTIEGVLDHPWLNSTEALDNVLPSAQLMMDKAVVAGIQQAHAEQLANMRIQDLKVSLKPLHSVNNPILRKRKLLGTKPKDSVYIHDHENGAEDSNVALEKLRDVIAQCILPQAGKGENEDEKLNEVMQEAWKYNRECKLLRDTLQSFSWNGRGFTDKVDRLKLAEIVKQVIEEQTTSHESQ", "experiment": "MK5 kinase activity against PRAKtide substrate peptide", "assay_type": "biochemical", "conditions": "for inhibition of MK5 enzyme activity (in words): initial screening at 2 mM"}, "MK5 [2]": {"biological_target": "T1, MK5", "conditions": "read-out: IC50 MK5; cited from earlier work"}, "ERK2": {"biological_target": "ERK2 (Homo sapiens, UniProt P28482)", "sequence (P28482 whole entry)": "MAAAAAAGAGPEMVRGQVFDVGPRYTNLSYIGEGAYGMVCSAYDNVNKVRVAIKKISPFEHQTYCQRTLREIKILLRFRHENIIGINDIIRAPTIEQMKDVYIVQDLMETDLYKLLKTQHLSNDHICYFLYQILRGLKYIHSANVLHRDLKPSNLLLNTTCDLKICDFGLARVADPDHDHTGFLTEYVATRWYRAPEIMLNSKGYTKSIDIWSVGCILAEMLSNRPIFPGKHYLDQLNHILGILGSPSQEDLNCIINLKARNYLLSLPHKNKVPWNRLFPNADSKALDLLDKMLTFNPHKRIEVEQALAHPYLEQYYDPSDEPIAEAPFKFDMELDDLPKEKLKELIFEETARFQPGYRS", "conditions": "10 μM; cited from earlier work"}, "DYRK1A [3]": {"biological_target": "T2, DYRK1A (Homo sapiens, UniProt Q13627)", "conditions": "10 μM; cited from earlier work"}, "ROCK-II": {"system": "ROCK-II", "conditions": "10 μM; cited from earlier work"}, "PDK1 [4]": {"biological_target": "T3, PDK1 (Homo sapiens, UniProt O15530)", "T3 sequence (O15530 1-556)": "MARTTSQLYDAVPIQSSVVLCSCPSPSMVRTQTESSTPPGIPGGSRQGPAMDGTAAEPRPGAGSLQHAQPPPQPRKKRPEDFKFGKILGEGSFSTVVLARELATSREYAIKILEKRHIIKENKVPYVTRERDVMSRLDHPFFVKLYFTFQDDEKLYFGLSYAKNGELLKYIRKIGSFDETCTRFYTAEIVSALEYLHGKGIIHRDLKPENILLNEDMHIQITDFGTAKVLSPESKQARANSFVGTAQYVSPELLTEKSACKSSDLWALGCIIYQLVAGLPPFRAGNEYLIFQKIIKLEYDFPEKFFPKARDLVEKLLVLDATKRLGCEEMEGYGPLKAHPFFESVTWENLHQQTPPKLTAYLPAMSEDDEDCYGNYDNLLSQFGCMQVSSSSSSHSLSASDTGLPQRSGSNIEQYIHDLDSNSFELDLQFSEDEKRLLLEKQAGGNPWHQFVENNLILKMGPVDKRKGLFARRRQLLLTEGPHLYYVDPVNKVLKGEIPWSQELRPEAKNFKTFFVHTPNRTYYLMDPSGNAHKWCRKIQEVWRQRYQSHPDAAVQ", "conditions": "10 μM; cited from earlier work"}, "MK5 [5]": {"biological_target": "T1, MK5", "conditions": "read-out: IC50 MK5; cited from earlier work", "remark": "listed apart in the source"}, "Aurora B": {"system": "Aurora B", "conditions": "10 μM; cited from earlier work"}, "DYRK1A [6]": {"biological_target": "T2, DYRK1A", "conditions": "10 μM; cited from earlier work", "remark": "listed apart in the source"}, "IKKβ": {"system": "IKKβ", "conditions": "10 μM; cited from earlier work"}, "MK3": {"biological_target": "MK3 (Homo sapiens, UniProt Q16644)", "sequence (Q16644 whole entry, species assumed)": "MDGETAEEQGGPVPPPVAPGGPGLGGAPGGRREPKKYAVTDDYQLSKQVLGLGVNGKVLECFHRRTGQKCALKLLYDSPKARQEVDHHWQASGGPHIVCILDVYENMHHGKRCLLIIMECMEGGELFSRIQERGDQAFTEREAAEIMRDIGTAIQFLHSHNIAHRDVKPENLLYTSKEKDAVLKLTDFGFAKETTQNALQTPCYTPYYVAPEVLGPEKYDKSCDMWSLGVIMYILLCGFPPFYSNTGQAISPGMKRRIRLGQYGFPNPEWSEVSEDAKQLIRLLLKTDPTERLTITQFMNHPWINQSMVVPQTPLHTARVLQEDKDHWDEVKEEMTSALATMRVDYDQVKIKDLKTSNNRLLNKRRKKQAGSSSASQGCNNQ", "conditions": "10 μM; cited from earlier work"}, "ERK8": {"system": "ERK8", "conditions": "10 μM; cited from earlier work"}, "GSK3β": {"system": "GSK3β", "conditions": "10 μM; cited from earlier work"}, "RSK2": {"system": "RSK2", "conditions": "10 μM; cited from earlier work"}, "MSK1": {"system": "MSK1", "conditions": "10 μM; cited from earlier work"}, "p70^S6K": {"system": "p70^S6K", "conditions": "10 μM; cited from earlier work"}, "PDK1 [7]": {"biological_target": "T3, PDK1", "conditions": "10 μM; cited from earlier work", "remark": "listed apart in the source"}, "PHK": {"system": "PHK", "conditions": "10 μM; cited from earlier work"}, "PKA": {"biological_target": "PKA (Homo sapiens, UniProt P17612)", "conditions": "10 μM; cited from earlier work"}, "PKB2": {"system": "PKB2", "conditions": "10 μM; cited from earlier work"}, "PLK1": {"biological_target": "PLK1 (Homo sapiens, UniProt P53350)", "sequence (P53350 whole entry)": "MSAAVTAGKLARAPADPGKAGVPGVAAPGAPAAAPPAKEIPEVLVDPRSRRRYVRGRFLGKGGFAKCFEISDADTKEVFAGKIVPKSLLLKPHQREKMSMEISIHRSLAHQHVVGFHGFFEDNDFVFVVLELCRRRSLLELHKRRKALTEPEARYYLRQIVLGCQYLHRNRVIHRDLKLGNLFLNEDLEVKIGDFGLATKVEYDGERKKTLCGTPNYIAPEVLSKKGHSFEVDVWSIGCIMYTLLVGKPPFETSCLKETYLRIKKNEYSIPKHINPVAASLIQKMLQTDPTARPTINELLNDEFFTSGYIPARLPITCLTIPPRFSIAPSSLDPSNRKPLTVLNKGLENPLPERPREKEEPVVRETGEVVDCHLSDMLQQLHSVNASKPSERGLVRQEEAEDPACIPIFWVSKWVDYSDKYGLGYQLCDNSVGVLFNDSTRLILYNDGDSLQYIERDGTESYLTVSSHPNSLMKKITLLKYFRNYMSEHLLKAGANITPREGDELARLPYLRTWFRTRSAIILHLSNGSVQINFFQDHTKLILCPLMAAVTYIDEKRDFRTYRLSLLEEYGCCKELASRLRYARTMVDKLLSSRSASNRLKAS", "conditions": "10 μM; cited from earlier work"}, "p38δ": {"system": "p38δ", "conditions": "10 μM; cited from earlier work"}, "smMLCK": {"system": "smMLCK", "conditions": "10 μM; cited from earlier work"}, "[8]": {"system": "PKA-induced nuclear export of MK5", "experiment": "PKA-induced nuclear export of EGFP-MK5 in PC12 cells", "assay_type": "cell-based", "conditions": "10 μM forskolin, 30 min, no compound 11, untreated control 6%", "outline": "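PC12 cells were grown in F-12K with 2 mM L-glutamine, 1.5 g/l sodium bicarbonate, 15% horse serum, 2.5% fetal calf serum, penicillin and streptomycin. They were transfected with EGFP-MK5 by nucleofection, then left untreated or pretreated with 20 μM test compound. Next came 10 μM forskolin for 30 min. Cells were fixed in 4% formaldehyde for 10 min and washed in PBS. Several hundred cells were scored by confocal microscopy for nuclear plus cytosolic EGFP-MK5.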"}}, "note": "Like-named read-outs stand apart in the source and are kept apart here.", "data": [{"smiles": "CCN1C[C@]2(COC)[C@H](O)C[C@H](OC)[C@@]34[C@@H]5C[C@@]6(O)[C@H](OC(=O)c7ccccc7)[C@@H]5[C@@](OC(C)=O)([C@@H]([C@H](OC)[C@H]23)[C@@H]14)[C@@H](O)[C@@H]6OC", "note": "[Compound 6, aconitine]", "values": [{"measurement": "inhibition of MK5 enzyme activity (in words)", "setting": "MK5 [1]", "result": "completely blocked"}]}, {"smiles": "CCN1C[C@]2(COC)[C@H](O)C[C@H](OC)[C@]34C1[C@H]([C@H](OC)[C@H]23)[C@]1(O)[C@H]2[C@@H](O)[C@](O)(C[C@H]24)[C@@H](OC)[C@@H]1O", "note": "[Compound 8, aconine]", "values": [{"measurement": "Ki", "setting": "MK5 [1]", "result": 301, "unit": "µM"}, {"measurement": "IC50 MK5 (in words)", "setting": "MK5 [1]; dose-response, PRAKtide substrate", "result": "in the mM range"}, {"measurement": "inhibition of MK5 enzyme activity (in words)", "setting": "MK5 [1]", "result": "completely blocked"}, {"measurement": "mode of inhibition against ATP", "setting": "MK5 [1]; varying ATP concentrations, Lineweaver-Burk", "result": "ATP-competitive"}]}, {"smiles": "O=C(O[C@@H]1Cc2c(O)cc(O)cc2O[C@@H]1c1cc(O)c(O)c(O)c1)c1cc(O)c(O)c(O)c1", "note": "[EGCG, epigallocatechin gallate]", "values": [{"measurement": "IC50", "setting": "MK5 [2]", "result": "< 10", "unit": "µM"}, {"measurement": "inhibition of in vitro kinase activity of ERK2", "setting": "ERK2", "result": "~ 90%"}, {"measurement": "inhibition of in vitro kinase activity of DYRK1A", "setting": "DYRK1A [3]", "result": "~ 90%"}, {"measurement": "inhibition of in vitro kinase activity of ROCK-II", "setting": "ROCK-II", "result": "~ 90%"}, {"measurement": "inhibition of in vitro kinase activity of PDK1", "setting": "PDK1 [4]", "result": "~ 90%"}]}, {"smiles": "COc1ccc(C=CC(=O)c2c(O)cc(OC)cc2OC)cc1", "note": "[flavokavain A]", "values": [{"measurement": "IC50", "setting": "MK5 [5]", "result": 10, "unit": "µM"}, {"measurement": "inhibition of Aurora B (in words, relative to MK5)", "setting": "Aurora B", "result": "more or to a similar extent"}, {"measurement": "inhibition of DYRK1A (in words, relative to MK5)", "setting": "DYRK1A [6]", "result": "more or to a similar extent"}, {"measurement": "inhibition of IKKβ (in words, relative to MK5)", "setting": "IKKβ", "result": "more or to a similar extent"}, {"measurement": "inhibition of MK3 (in words, relative to MK5)", "setting": "MK3", "result": "more or to a similar extent"}, {"measurement": "inhibition of ERK8", "setting": "ERK8", "result": "40–70%"}, {"measurement": "inhibition of GSK3β", "setting": "GSK3β", "result": "40–70%"}, {"measurement": "inhibition of RSK2", "setting": "RSK2", "result": "40–70%"}, {"measurement": "inhibition of MSK1", "setting": "MSK1", "result": "40–70%"}, {"measurement": "inhibition of p70^S6K", "setting": "p70^S6K", "result": "40–70%"}, {"measurement": "inhibition of PDK1", "setting": "PDK1 [7]", "result": "40–70%"}, {"measurement": "inhibition of PHK", "setting": "PHK", "result": "40–70%"}, {"measurement": "inhibition of PKA", "setting": "PKA", "result": "40–70%"}, {"measurement": "inhibition of PKB2", "setting": "PKB2", "result": "40–70%"}, {"measurement": "inhibition of PLK1", "setting": "PLK1", "result": "40–70%"}, {"measurement": "inhibition of p38δ", "setting": "p38δ", "result": "40–70%"}, {"measurement": "inhibition of smMLCK", "setting": "smMLCK", "result": "40–70%"}]}, {"smiles": "C=C[C@@]1(C)CC(=O)[C@]2(O)[C@@]3(C)[C@@H](O)CCC(C)(C)[C@@H]3[C@H](O)[C@H](OC(C)=O)[C@@]2(C)O1", "note": "[forskolin]", "values": [{"measurement": "cells displaying both nuclear and cytosolic EGFP-MK5", "setting": "[8]", "result": "approximately 84%"}, {"measurement": "cells displaying both nuclear and cytosolic EGFP-MK5", "setting": "[8]; listed as Forskolin", "result": 84, "unit": "%"}]}]}
